Assay [1] is described as follows: Maximum efficacy for [35S]GTP-gamma-S, binding to Opioid receptor mu 1. Type of assay: functional. In a few lines:
(§1)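 Membranes from cells expressing the receptor, washed and resuspended in 20 mM Hepes, 10 mM MgCl2, 100 mM NaCl, pH 7.4. 8–15 μg protein incubated 60 min at 25 °C with 50 pM [35S]GTP-γ-S, 10 μM GDP and test compound. Bound label collected on glass fiber filters and counted; EC50 for stimulation of binding.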
(GTPγS resists hydrolysis and so accumulates on activated G proteins.)

Assay [2] in a line: Inhibition of [3H]U-69593 binding to Opioid receptor kappa 1. In a few lines: (§2)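 Membranes from cells expressing the receptor, homogenized and washed in Tris, resuspended in 50 mM Tris pH 7.5. Incubated 60–120 min at 25 °C with [3H]DAMGO (mu), [3H]DPDPE (delta) or [3H]U69593 (kappa), about 15–30 μg protein. Filtration on glass fiber filters, scintillation counting. IC50 from at least six test concentrations; Ki by Cheng–Prusoff.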

Assay [3] is described as follows: Maximum efficacy for [35S]GTP-gamma-S, binding to Opioid receptor delta 1. Type of assay: functional. In outline: as §1
Assay [4] is described as follows: Maximum efficacy for [35S]GTP-gamma-S, binding to Opioid receptor kappa 1; no activity. Type of assay: functional. In outline: as §1
Assay [5] can be described thus: Inhibition of [3H]DAMGO binding to Opioid receptor mu 1. In a few lines: as §2
A short description of assay [6]: Inhibition of [3H]DPDPE binding to Opioid receptor delta 1. In outline:
as §2

Assay [7] in a line: Maximum efficacy for [35S]GTP-gamma-S, binding to Opioid receptor kappa 1; not active. It counts as functional. In outline: as §1
A short description of assay [8]: Stimulation of [35S]GTP-gamma-S, binding at Opioid receptor kappa 1; not active. It counts as functional. In a few lines:
as §1

Assay [9] can be described thus: Stimulation of [35S]GTP-gamma-S, binding at Opioid receptor kappa; no activity. It counts as functional. In a few lines: as §1
Assay [10] is described as follows: Maximum efficacy for [35S]GTP-gamma-S, binding to Opioid receptor kappa 1. Type of assay: functional. In outline:
as §1

A short description of assay [11]: Stimulation of [35S]GTP-gamma-S, binding at Opioid receptor mu1; not active. Type of assay: functional. In a few lines:
as §1

The nature of assay [12]: Maximum efficacy for [35S]GTP-gamma-S, binding to mu opioid receptor; not active. It counts as functional. In a few lines: as §1

Active and inactive are the calls of the source. The rule behind the calls is not given here.

The term Ki denotes a dissociation constant, usually derived from enzyme kinetics or from competition with a known ligand. A lower Ki goes with higher affinity. As for `CN1CC[C@]23c4c5ccc(O)c4O[C@H]2[C@@H](O[C@@H]2O[C@H](C(=O)O)[C@@H](O)[C@H](O)[C@H]2O)C=C[C@H]3[C@H]1C5` [MORPHINE GLUCURONIDE], the Emax was found to be 45 in assay [1] and 80 in assay [3]. The Ki in [2] amounted to 4060 µM; in assay [5], 12.9 µM; in assay [6], 170 µM. Also, in assay [4], the Emax result is “inactive”.

For `CC(=O)OC1C(SC2C=C[C@H]3[C@H]4Cc5ccc(O)c6c5[C@@]3(CCN4C)[C@H]2O6)OC(C(=O)O)C(OC(C)=O)C1OC(C)=O` (stereo partly drawn), the Emax result in assay [7] was “inactive”. Besides, the Emax in assay [1] came out at 46.6; in [3] it was 78.7. Also, the Ki worked out at 288 µM in assay [2], 8.7 µM in assay [5] and 31.4 µM in assay [6]. Besides, the EC50 entry in assay [8] is given as “Not Active”.

For the compound `COC(=O)C1OC(SC2C=C[C@H]3[C@H]4Cc5ccc(OC(C)=O)c6c5[C@@]3(CCN4C)[C@H]2O6)C(OC(C)=O)C(OC(C)=O)C1OC(C)=O` (stereo partly drawn), the values for the Emax in [1] and in assay [3] were 37.8 and 46.8, respectively. In addition, the Ki in assay [2] was 189 µM; in assay [5], 100 µM; in assay [6], 528 µM. Further, the Emax entry in assay [4] is “inactive”. Further, the EC50 entry in assay [9] was “Not Active”.

For `CN1CC[C@]23c4c5ccc(O)c4O[C@H]2[C@@H](O)C=C[C@H]3[C@H]1C5`, the Emax in assay [1] came to 93.

On to `CC(=O)OCC1OC(SC2C=C[C@H]3[C@H]4Cc5ccc(O)c6c5[C@@]3(CCN4C)[C@H]2O6)C(OC(C)=O)C(OC(C)=O)C1OC(C)=O` (stereo in doubt; 5e) [listing 1 of 2 here], for which the Ki in [2] is 2970 µM; in assay [6], 19.5 µM.

With `CC(=O)OCC1OC(SC2C=C[C@H]3[C@H]4Cc5ccc(OC(C)=O)c6c5[C@@]3(CCN4C)[C@H]2O6)C(OC(C)=O)C(OC(C)=O)C1OC(C)=O` (stereo partly drawn), the Emax in [1] was found to be 44.1; in assay [3] it was 39.3; in assay [10], 36.9. In addition, the Ki in assay [2] was 1390 µM; in assay [5], 305 µM; in assay [6], 762 µM.

In the case of `COC(=O)C1OC(SC2C=C[C@H]3[C@H]4Cc5ccc(O)c6c5[C@@]3(CCN4C)[C@H]2O6)C(OC(C)=O)C(OC(C)=O)C1OC(C)=O` (stereo partly drawn), the Emax worked out at 88.3 in assay [1], 104 in assay [3] and 23.5 in assay [10]. Moreover, the Ki stood at 11 µM in assay [2], 5.4 µM in assay [5] and 15.6 µM in assay [6].

On to `CC(=O)OC1C(CO)OC(SC2C=C[C@H]3[C@H]4Cc5ccc(O)c6c5[C@@]3(CCN4C)[C@H]2O6)C(OC(C)=O)C1OC(C)=O` (stereo partly drawn), for which the Emax in [1] was determined as 64.5; in assay [3] it was 51.5; in assay [10], 42.5. The figures for the inhibition constant (Ki) in assay [2], in [5] and in assay [6] were 136 µM, 5.4 µM and 56.2 µM, respectively.

As for `CC(=O)OCC1OC(SC2C=C[C@H]3[C@H]4Cc5ccc(O)c6c5[C@@]3(CCN4C)[C@H]2O6)C(OC(C)=O)C(OC(C)=O)C1OC(C)=O` (stereo in doubt; 5e) [listing 2 of 2 here], the Emax was found to be 76 in assay [1], 45.5 in assay [3] and 26.5 in assay [10].

Take `COC(=O)C1OC(SC2C=C[C@H]3[C@H]4Cc5ccc(OC)c6c5[C@@]3(CCN4C)[C@H]2O6)C(OC(C)=O)C(OC(C)=O)C1OC(C)=O` (stereo partly drawn): the Emax in assay [1] was 19.3; in [3] it was 64.3; in [10] it was 24.3. Moreover, the inhibition constant Ki stood at 499 µM in [2], 64 µM in [5] and 438 µM in assay [6].

Take `COc1ccc2c3c1O[C@H]1C(SC4OC(C(=O)O)C(OC(C)=O)C(OC(C)=O)C4OC(C)=O)C=C[C@H]4[C@@H](C2)N(C)CC[C@]314` (stereo partly drawn): the Emax result in assay [7] and in assay [12] was “inactive” in each case. Moreover, the inhibition constant Ki is over 10000 µM in assay [2], 463 µM in assay [5] and 2680 µM in [6]. The same compound registered an Emax in [3] of 44.2. Further, the EC50 entry in assay [11] and in assay [8] was “Not Active” in each case.

(Values after ChEMBL document CHEMBL1138838, “Design, chemical synthesis, and biological evaluation of thiosaccharide analogues of morphine- and codeine-6-glucuronide” (J Med Chem, 2004).)
